Measurements collected from several papers.
Lines come from different studies, so protocols differ.
FABP1: Fatty acid-binding protein, liver (FABP1, Homo sapiens, UniProt P07148)
MAL12: Alpha-glucosidase MAL12 (MAL12, Saccharomyces cerevisiae S288c, UniProt P53341)
ADRA1A: Alpha-1A adrenergic receptor (ADRA1A, Homo sapiens, UniProt P35348)
MAOA: Amine oxidase [flavin-containing] A (MAOA, Homo sapiens, UniProt P21397)

| Compound | target | test | conditions | endpoint | result |
| --- | --- | --- | --- | --- | --- |
| CCOC(=O)c1ccc(OC(=O)CCCCCN=C(N)N)cc1 | Kallikrein-7 (KLK7, Homo sapiens, UniProt P49862) | enzyme activity, inhibitor | – | IC50 | 15.6 µM |
| O=C(Nc1ccc([N+](=O)[O-])cc1Cl)c1cc(Cl)ccc1O | FABP1 | ligand displacement, fluorescence | – | Kd | 9.69 µM |
| O=P(Oc1ccccc1)(Oc1ccccc1)C(NCc1cncc2ccccc12)c1ccc(O)cc1 (stereo not shown) | sn-1-specific diacylglycerol lipase ABHD11 (ABHD11, Homo sapiens, UniProt Q8NFV4) | enzyme activity, inhibitor | lysate | IC50 | 1.9 µM |
| Cc1cc(SC2=C(O)C[C@@](CCc3ccc(N)cc3)(C(C)C)OC2=O)c(C(C)(C)C)cc1CO | FABP1 | ligand displacement, fluorescence | – | Kd | 1.68 µM |
| CCc1ccc(N2C(=O)/C(=C3/C(=O)N(C)c4ccc(Cl)cc43)NC2=S)cc1 | MAL12 | enzyme activity, inhibitor, absorbance | – | IC50 | 128 µM |
| O=S(=O)(O)C(F)(F)C(F)(F)C(F)(F)C(F)(F)C(F)(F)C(F)(F)F | FABP1 | ligand displacement, fluorescence | – | Kd | 11.2 µM |
| CN1C(=S)N(c2ccccc2)C(=O)/C1=C1/C(=O)N(C)c2ccc(Cl)cc21 | MAL12 | enzyme activity, inhibitor, absorbance | – | IC50 | 157 µM |
| COc1cc2c3c(c1OC)-c1c(OC)ccc(Cl)c1CC3N(C)CC2 (racemic) | ADRA1A | cell-free assay, radioligand | – | Ki | 0.023 µM |
| CC[C@H](C)[C@H](N)C(=O)N1CCC[C@H]1C(=O)N1CCC[C@H]1C(=O)NCC(=O)N[C@H](C(=O)N1CCC[C@H]1C(=O)N[C@@H](Cc1ccc(O)cc1)C(=O)O)C(C)C | MAOA | enzyme activity, inhibitor, fluorescence | – | IC50 | 829 µM |
| COc1cc2c(cc1OC)CN(CCc1ccc(NC(=O)c3cccc4c(=O)c5cccc(OC)c5[nH]c34)cc1)CC2 | ADRA1A | cell-free assay | – | Ki | 0.183 µM |
| CC[C@H](C)[C@H](NC(=O)[C@H](C)NC(=O)[C@H](CCC(=O)O)NC(=O)[C@H](Cc1c[nH]cn1)NC(=O)[C@H](CC(C)C)NC(=O)[C@@H](NC(=O)[C@H](Cc1ccccc1)NC(=O)[C@H](CO)NC(=O)[C@@H](NC(=O)[C@H](CC(C)C)NC(=O)[C@H](CC(=O)O)NC(=O)[C@H](CC(C)C)NC(=O)[C@@H]1CCCN1)[C@@H](C)O)C(C)C)C(=O)O | MAOA | enzyme activity, inhibitor, fluorescence | – | IC50 | 73 µM |
| COc1cc(O)cc(/C=C/c2ccc(O)cc2)c1 | MAL12 | enzyme activity, inhibitor, absorbance | pH 6.8 | IC50 | 11.7 µM |
| COc1cc2c3c(c1OC)-c1c(OC)ccc(Br)c1CC3N(C)CC2 (stereo not shown) | ADRA1A | cell-free assay, radioligand | – | Ki | 0.016 µM |
